Reference: article PMC8554411 (Pharmacology Research & Perspectives, 2021)
Values joined by “and” are separate entries in the source; they are usually repeats but may differ in a detail not shown here. Equal entries are not always repeated.

Columns and labels:
[1] = molecular target: T1, human mu opioid receptor (Homo sapiens, UniProt P35372); assay type: cell-based
[2] = molecular target: T1, human mu opioid receptor; assay: cell-based; conditions: HEK293, read-out: DAMGO Emax, inhibition of forskolin stimulated cAMP levels
[3] = molecular target: mu opioid receptor (Rattus norvegicus, UniProt P33535); assay type: in vivo
mu opioid receptor (Rattus norvegicus, UniProt P33535), sequence (P33535 whole entry): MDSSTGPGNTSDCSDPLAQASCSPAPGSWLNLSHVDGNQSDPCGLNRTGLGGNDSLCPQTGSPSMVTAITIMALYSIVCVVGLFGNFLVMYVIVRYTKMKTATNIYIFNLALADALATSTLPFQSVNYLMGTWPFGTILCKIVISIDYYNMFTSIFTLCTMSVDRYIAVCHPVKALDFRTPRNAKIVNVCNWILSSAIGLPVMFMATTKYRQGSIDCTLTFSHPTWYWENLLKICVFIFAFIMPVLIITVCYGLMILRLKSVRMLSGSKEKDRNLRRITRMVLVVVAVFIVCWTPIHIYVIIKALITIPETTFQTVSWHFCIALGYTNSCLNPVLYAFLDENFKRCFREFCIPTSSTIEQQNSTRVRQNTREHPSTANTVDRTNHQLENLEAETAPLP

[4] = molecular target: human delta opioid receptors (Homo sapiens, UniProt P41143); assay type: cell-based; conditions: MCAM 20 nM
human delta opioid receptors, sequence (P41143 whole entry): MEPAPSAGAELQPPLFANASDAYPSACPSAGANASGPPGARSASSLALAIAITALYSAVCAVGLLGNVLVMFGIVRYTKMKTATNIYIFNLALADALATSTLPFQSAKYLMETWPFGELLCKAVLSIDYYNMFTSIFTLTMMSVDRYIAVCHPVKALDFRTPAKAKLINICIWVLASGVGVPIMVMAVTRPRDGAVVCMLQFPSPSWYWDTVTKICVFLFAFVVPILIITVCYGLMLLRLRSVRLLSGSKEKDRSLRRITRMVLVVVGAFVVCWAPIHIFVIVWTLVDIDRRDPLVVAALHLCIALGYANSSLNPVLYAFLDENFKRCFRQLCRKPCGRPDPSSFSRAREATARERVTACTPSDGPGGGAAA
Procedure, shortened: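 HEK293 cells stably co-expressing the GloSensor 22F cAMP sensor and human delta receptor were kept under hygromycin B/G418 selection and plated at 40 000/well. They were loaded 2 h in the dark at 30°C with 450 μg/ml D-luciferin. Antagonist was added 15 min before agonist or during loading; for washout, medium was replaced twice. Luminescence was read at 30°C, 1 Hz: 5 min baseline, 5 min agonist, then 30 min forskolin (10 μM). Results were expressed as % forskolin stimulation; ≥4 experiments, triplicate.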

[5] = molecular target: human kappa opioid receptors (Homo sapiens, UniProt P41145); assay type: cell-based
human kappa opioid receptors, sequence (P41145 whole entry): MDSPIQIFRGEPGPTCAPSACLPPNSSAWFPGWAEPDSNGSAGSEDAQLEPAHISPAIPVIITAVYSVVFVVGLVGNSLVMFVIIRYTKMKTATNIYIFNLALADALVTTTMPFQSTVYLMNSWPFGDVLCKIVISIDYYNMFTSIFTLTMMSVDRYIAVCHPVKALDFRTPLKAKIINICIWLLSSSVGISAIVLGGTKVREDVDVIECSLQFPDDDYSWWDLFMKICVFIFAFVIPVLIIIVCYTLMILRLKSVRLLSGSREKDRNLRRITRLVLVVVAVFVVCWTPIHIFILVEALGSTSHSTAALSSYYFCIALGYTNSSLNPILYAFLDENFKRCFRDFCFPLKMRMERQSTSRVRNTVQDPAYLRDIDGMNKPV

[6] = test system: mu opioid receptor; conditions: mice treated with MCAM; cited from earlier work
[7] = molecular target: delta opioid receptor (Rattus norvegicus, UniProt P33533); assay type: in vivo
delta opioid receptor, sequence (P33533 whole entry): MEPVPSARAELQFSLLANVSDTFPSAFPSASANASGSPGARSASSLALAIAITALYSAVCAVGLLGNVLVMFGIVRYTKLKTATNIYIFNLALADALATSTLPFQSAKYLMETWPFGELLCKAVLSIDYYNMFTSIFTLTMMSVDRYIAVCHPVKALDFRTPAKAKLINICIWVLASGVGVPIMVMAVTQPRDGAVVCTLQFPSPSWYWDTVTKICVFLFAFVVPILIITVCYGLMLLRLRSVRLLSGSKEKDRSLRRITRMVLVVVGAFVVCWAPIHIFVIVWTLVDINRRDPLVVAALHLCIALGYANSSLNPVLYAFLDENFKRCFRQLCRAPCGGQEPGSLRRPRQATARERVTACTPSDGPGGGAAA

[8] = molecular target: kappa opioid receptor (Rattus norvegicus, UniProt P34975); conditions: in vivo
kappa opioid receptor, sequence (P34975 whole entry): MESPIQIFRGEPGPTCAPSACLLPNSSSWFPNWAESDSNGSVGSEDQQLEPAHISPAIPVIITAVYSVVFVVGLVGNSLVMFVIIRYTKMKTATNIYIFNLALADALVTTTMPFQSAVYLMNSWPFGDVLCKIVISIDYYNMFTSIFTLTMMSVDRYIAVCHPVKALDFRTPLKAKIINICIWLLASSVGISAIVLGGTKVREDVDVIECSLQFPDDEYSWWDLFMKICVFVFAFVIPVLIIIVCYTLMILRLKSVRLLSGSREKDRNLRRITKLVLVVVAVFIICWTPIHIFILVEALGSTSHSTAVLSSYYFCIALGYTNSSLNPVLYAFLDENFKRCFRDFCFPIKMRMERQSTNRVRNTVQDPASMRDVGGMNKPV

[9] = molecular target: T1, human mu opioid receptor; assay type: cell-based; remark: listed apart in the source

T1 sequence (P35372 whole entry): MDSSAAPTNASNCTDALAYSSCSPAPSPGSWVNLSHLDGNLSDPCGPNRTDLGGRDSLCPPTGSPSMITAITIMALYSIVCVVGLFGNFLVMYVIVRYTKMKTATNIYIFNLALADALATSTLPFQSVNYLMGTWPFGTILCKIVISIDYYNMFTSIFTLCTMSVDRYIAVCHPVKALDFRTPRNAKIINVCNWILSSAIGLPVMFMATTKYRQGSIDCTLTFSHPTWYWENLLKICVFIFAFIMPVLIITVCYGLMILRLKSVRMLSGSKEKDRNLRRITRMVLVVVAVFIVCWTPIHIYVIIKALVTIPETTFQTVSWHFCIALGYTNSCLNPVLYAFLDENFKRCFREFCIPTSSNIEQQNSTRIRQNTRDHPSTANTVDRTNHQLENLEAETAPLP

Structure (SMILES): C[C@@H](NC(=O)[C@@H](N)Cc1ccc(O)cc1)C(=O)NCC(=O)N(C)[C@@H](Cc1ccccc1)C(=O)NCCO [DAMGO, [D‐Ala^2,N‐MePhe^4,Gly‐ol^5]‐enkephalin]
- Emax (maximal inhibition of forskolin-stimulated cAMP levels) by DAMGO [1]: 43% ± 2% and 46% ± 3% and 48% ± 5%
- response to DAMGO (inhibition of forskolin-stimulated cAMP levels) [1]: essentially abolished
- Emax [2]: 85%
- effect of agonist on PGE2-stimulated thermal allodynia ([3]; DAMGO 20 μg i.pl., vehicle pretreatment, rat hindpaw): reduced

Structure (SMILES): Cc1ccc(/C=C/C(=O)N[C@@]23CCC(=O)[C@@H]4Oc5c(O)ccc6c5[C@@]42CCN(CC2CC2)[C@@H]3C6)cc1 [MCAM, 14β‐(4′‐methylcinnamoylamido)‐7,8‐dihydro‐N‐cyclopropylmethyl‐normorphinone]
- effect of antagonist alone on forskolin-stimulated cAMP levels [1]: did not alter
- effect of washout on antagonism of DAMGO [1]: did not alter
- effect of washout on the reduction of the DAMGO maximal response [1]: insensitive to washout
- rightward shift of the morphine concentration response curve by the antagonist [1]: 10 fold
- change in the maximal response to DPDPE ([4]; 15 min or 2 h pretreatment): no change
- rightward shift of the curve for DPDPE by the antagonist ([4]; 15 min or 2 h pretreatment): ~ 10 fold
- effect of washout on antagonism at delta receptors ([4]; 2 h, then wash): fully reversed
- change in the maximal response to U50488 [5]: no change
- rightward shift of the curve for U50488 by the antagonist [5]: ~ 10 fold
- effect of washout on antagonism at kappa receptors ([5]; MCAM 50 nM, 2 h, then wash): fully reversed
- 3H-DAMGO binding in brain tissue [6]: reduced
- effect of antagonist on the antinociceptive response to DAMGO ([3]; MCAM 0.25 μg/50 μl i.pl., 15 min pretreatment): antagonized
- effect of antagonist on the antinociceptive response to DPDPE ([7]; MCAM 0.5 μg/50 μl i.pl., 15 min pretreatment): antagonized
- effect of antagonist on DPDPE-mediated antinociceptive response ([7]; tested 24 h after MCAM administration i.pl.): did not block
- effect of antagonist on U50488-mediated antinociceptive response [8]: did not block
- effect of antagonist on the antinociceptive response to U50488 [8]: antagonized

Structure (SMILES): COC(=O)/C=C/C(=O)N[C@@H]1CC[C@@]2(O)[C@H]3Cc4ccc(O)c5c4[C@@]2(CCN3CC2CC2)[C@H]1O5 [β‐FNA, β‐funaltrexamine]
- effect of antagonist alone on forskolin-stimulated cAMP levels [1]: had no effect
- effect of washout on antagonism of DAMGO [1]: not sensitive to washout
- rightward shift of the DAMGO curve by the antagonist [9]: about 100 fold
